# In ChEMBL document CHEMBL1153575, “Synthesis and in vitro anticancer activity of 2,4-azolidinedione-acetic acids derivatives” (2009):
# Experiments:
# Assay type in all cases: functional
# [1] = test system: SF-268; assay: Cytotoxicity against human SF268 cells assessed as cell growth at 100 uM after 48 hrs by sulforhodamine B assay; conditions: SF-268, 48 h, read-out: Activity
# In short: (§1)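 Primary one-dose screen on a three-line panel (MCF7 breast, NCI-H460 lung, SF-268 CNS) at 10^-4 M. Cells were preincubated 24–48 h before a single addition of the agent, followed by 48 h incubation. Endpoint was SRB protein staining, reported as percent growth versus untreated controls.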
# [2] = test system: NCI-H460; assay: Cytotoxicity against human NCI-H460 cells assessed as cell growth at 100 uM after 48 hrs by sulforhodamine B assay; conditions: NCI-H460, 48 h, read-out: Activity; in short: as §1
# [3] = test system: MCF7; assay: Cytotoxicity against human MCF7 cells assessed as cell growth at 100 uM after 48 hrs by sulforhodamine B assay; conditions: MCF7, 48 h, read-out: Activity; in short: as §1
# [4] = test system: CCRF-CEM; assay: Growth inhibition of human CCRF-CEM cells after 48 hrs by sulforhodamine B assay; conditions: for TGI: read-out: pTGI (converted)
# In short: (§2)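 Five-concentration assay in about 60 human tumour lines, using 10-fold dilutions from 10^-4 to 10^-8 M with 48 h continuous exposure and an SRB protein endpoint. Percent growth at each level comes from time-zero, untreated-control and treated absorbances. GI50 is 50% lower net protein increase than control. Values beyond the tested range are given as greater or less than the extreme concentration.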
# [5] = test system: K562; assay: Growth inhibition of human K562 cells after 48 hrs by sulforhodamine B assay; conditions: K562, 48 h; in short: as §2
# [6] = test system: HL-60(TB); assay: Growth inhibition of human HL-60(TB) cells after 48 hrs by sulforhodamine B assay; conditions: HL-60, 48 h
# In short: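 Cells inoculated and preincubated 24–48 h in microtiter plates, then exposed continuously for 48 h to five 10-fold dilutions from 10^-4 to 10^-8 M. End point by sulforhodamine B protein staining, read spectrophotometrically against untreated controls and time-zero absorbance. Percent growth computed per concentration; GI50 taken where [(Ti−Tz)/(C−Tz)]×100 = 50, expressed as log molar value.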
# [7] = test system: SR; assay: Growth inhibition of human SR cells after 48 hrs by sulforhodamine B assay; conditions: for TGI: read-out: pTGI (converted); in short: as §2
# [8] = test system: MOLT-4; assay: Growth inhibition of human MOLT4 cells after 48 hrs by sulforhodamine B assay; conditions: MOLT-4, 48 h; in short: as §2
# [9] = test system: HOP-92; assay: Growth inhibition of human HOP92 cells after 48 hrs by sulforhodamine B assay; conditions: HOP-92, 48 h; for TGI: read-out: pTGI (converted); in short: as §2
# [10] = test system: SF-295; assay: Growth inhibition of human SF295 cells after 48 hrs by sulforhodamine B assay; conditions: SF-295, 48 h; in short: as §2
# [11] = Growth inhibition of human Hs 578T cells after 48 hrs by sulforhodamine B assay; in short: as §2
# [12] = Growth inhibition of human 786-O cells after 48 hrs by sulforhodamine B assay; conditions: 786-0, 48 h; in short: as §2
# [13] = test system: SNB-75; assay: Growth inhibition of human SNB75 cells after 48 hrs by sulforhodamine B assay; conditions: SNB-75, 48 h; in short: as §2
# [14] = test system: MDA-MB-231; assay: Growth inhibition of human MDA-MB-231 cells after 48 hrs by sulforhodamine B assay; conditions: MDA-MB-231, 48 h; for TGI: read-out: pTGI (converted); in short: as §2
# [15] = test system: U-251; assay: Growth inhibition of human U251 cells after 48 hrs by sulforhodamine B assay; conditions: U-251, 48 h; for TGI: read-out: pTGI (converted); in short: as §2
# [16] = test system: SK-OV-3; assay: Growth inhibition of human SKOV3 cells after 48 hrs by sulforhodamine B assay; conditions: SK-OV-3, 48 h; in short: as §2
# [17] = test system: NCI-H226; assay: Growth inhibition of human NCI-H226 cells after 48 hrs by sulforhodamine B assay; conditions: NCI-H226, 48 h; in short: as §2
# [18] = test system: MCF7; assay: Growth inhibition of human MCF7 cells after 48 hrs by sulforhodamine B assay; conditions: MCF7, 48 h; in short: as §2
# [19] = test system: OVCAR-3; assay: Growth inhibition of human OVCAR-3 cells after 48 hrs by sulforhodamine B assay; conditions: OVCAR-3, 48 h; in short: as §2
# [20] = test system: NCI-H23; assay: Growth inhibition of human NCI-H23 cells after 48 hrs by sulforhodamine B assay; conditions: NCI-H23, 48 h; in short: as §2
# [21] = test system: HCT-116; assay: Growth inhibition of human HCT116 cells after 48 hrs by sulforhodamine B assay; conditions: HCT-116, 48 h; in short: as §2
# [22] = read-out: pLC50 (the source's name) (converted)
compound,measurement,setting,value
O=C(CC1NC(=O)NC1=O)Nc1ccc(Cl)cc1 (stereo not given),growth at 100 µM,[1],114%
same,growth at 100 µM,[2],121%
same,growth at 100 µM,[3],115%
O=C(CN1C(=O)CNC1=O)Nc1cccc(C(F)(F)F)c1,growth at 100 µM,[1],113%
same,growth at 100 µM,[2],106%
same,growth at 100 µM,[3],111%
O=C(CN1C(=O)N/C(=C\c2ccc(Cl)cc2)C1=O)Nc1ccccc1C(F)(F)F,GI50,[4],1.2 µM
same,LC50,[4],> 100 µM
same,TGI,[4],> 100 µM
same,GI50,[5],5.37 µM
same,CC50,[5]; [22],> 100 µM
same,TGI,[5]; read-out: pTGI,> 100 µM
same,GI50,[6],0.295 µM
same,CC50,[6]; [22],> 100 µM
same,TGI,[6]; read-out: pTGI (converted),2 µM
same,GI50,[7],0.309 µM
same,LC50,[7],52.5 µM
same,TGI,[7],12.6 µM
same,GI50,[8],4.57 µM
same,CC50,[8]; [22],81.3 µM
same,TGI,[8]; read-out: pTGI (converted),24 µM
same,GI50,[9],18.2 µM
same,LC50,[9],> 100 µM
same,TGI,[9],97.7 µM
O=C(/C=C1\SC(=O)N(CC(=O)Nc2cccc(C(F)(F)F)c2)C1=O)Nc1ccc(Cl)cc1,growth at 100 µM,[1],100%
same,growth at 100 µM,[2],108%
same,growth at 100 µM,[3],103%
COc1ccc(/C=C2/NC(=O)N(CC(=O)Nc3cc(C(F)(F)F)ccc3Cl)C2=O)cc1,GI50,[4],21.9 µM
same,LC50,[4],> 100 µM
same,TGI,[4],> 100 µM
same,GI50,[10],30.9 µM
same,CC50,[10]; [22],> 100 µM
same,TGI,[10]; read-out: pTGI,> 100 µM
same,GI50,[7],7.24 µM
same,LC50,[7],49 µM
same,TGI,[7],20 µM
same,GI50,[11],18.6 µM
same,CC50,[11]; [22],> 100 µM
same,TGI,[11]; read-out: pTGI (converted),91.2 µM
same,GI50,[12],21.9 µM
same,CC50,[12]; [22],> 100 µM
same,TGI,[12]; read-out: pTGI (converted),> 100 µM
same,GI50,[13],2.69 µM
same,CC50,[13]; [22],> 100 µM
same,TGI,[13]; read-out: pTGI (converted),16.6 µM
same,GI50,[14],15.8 µM
same,LC50,[14],> 100 µM
same,TGI,[14],> 100 µM
same,GI50,[15],9.33 µM
same,LC50,[15],> 100 µM
same,TGI,[15],63.1 µM
same,GI50,[9],6.03 µM
same,LC50,[9],69.2 µM
same,TGI,[9],24 µM
same,GI50,[16],19.5 µM
same,LC50,[16],> 100 µM
same,TGI,[16]; read-out: pTGI (converted),81.3 µM
same,GI50,[17],26.3 µM
same,CC50,[17]; [22],> 100 µM
same,TGI,[17]; read-out: pTGI (converted),> 100 µM
O=C(CC1SC(=O)NC1=O)Nc1nccs1 (stereo not given),growth at 100 µM,[1],114%
same,growth at 100 µM,[2],116%
same,growth at 100 µM,[3],115%
O=C(CN1C(=O)S/C(=C\c2ccc(Cl)cc2)C1=O)Nc1ccc(Cl)cc1,growth at 100 µM,[1],105%
same,growth at 100 µM,[2],101%
same,growth at 100 µM,[3],102%
COc1ccc(/C=C2/NC(=O)N(CC(=O)Nc3cccc(C(F)(F)F)c3)C2=O)cc1,GI50,[18],2.82 µM
same,CC50,[18]; [22],> 100 µM
same,TGI,[18]; read-out: pTGI,> 100 µM
same,growth at 100 µM,[1],65%
same,GI50,[14],23.4 µM
same,LC50,[14],> 100 µM
same,TGI,[14],58.9 µM
same,growth at 100 µM,[2],44%
same,GI50,[19],30.9 µM
same,CC50,[19]; [22],> 100 µM
same,TGI,[19]; read-out: pTGI (converted),95.5 µM
same,GI50,[15],25.7 µM
same,LC50,[15],> 100 µM
same,TGI,[15],69.2 µM
same,GI50,[20],26.3 µM
same,LC50,[20],> 100 µM
same,TGI,[20]; read-out: pTGI (converted),89.1 µM
same,growth at 100 µM,[3],64%
same,GI50,[21],30.2 µM
same,LC50,[21],> 100 µM
same,TGI,[21]; read-out: pTGI (converted),> 100 µM
COc1ccc(/C=C2\SC(=O)N(CC(=O)Nc3nccs3)C2=O)cc1,growth at 100 µM,[1],107%
same,growth at 100 µM,[2],98%
same,growth at 100 µM,[3],98%
